# Results as given in ChEMBL document CHEMBL1158072, “Antioxidative phenolics from the fresh leaves of Ternstroemia japonica” (J Nat Prod, 2006).
# pIC50: −log10 of the molar value.
# What was measured:
# [1] = Antioxidant activity assessed as inhibition of hydroxyl radical generation by fluorescence spectroscopy; type: functional
# Outline: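 Test samples in 10% EtOH (final 0.4%) added to 1 mM H2O2 plus 0.2 mM FeSO4 and incubated 37 °C for 5 min. Esterase-treated 2 µM DCHF-DA (in EtOH) then added and fluorescence followed for 30 min at ex 460/em 530 nm. Trolox positive control. IC50 reported as mean ± standard error of triplicate experiments.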
# [2] = tested on: Kidney; test: Antioxidant activity assessed as inhibition of total reactive oxygen species generation in Wistar rat kidney by 2',7'-dichlorofluorescein based fluorescence spectroscopy; type: functional, tissue-based
# Outline: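 Rat kidney homogenate (postmicrosomal fraction) from freshly killed male Wistar rats, 150-200 g, mixed with samples in 10% EtOH (final 0.4%). DCHF-DA (12.5 mM, in EtOH, final 0.2%) added in 50 mM phosphate buffer pH 7.4 and incubated 37 °C for 30 min. DCF fluorescence read at ex 460/em 530 nm. Trolox positive control. IC50 reported as mean ± standard error, triplicate.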
# [3] = Antioxidant activity assessed as peroxynitrite scavenging activity by fluorescence spectroscopy; type: functional
# Outline: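 Authentic peroxynitrite oxidation of dihydrorhodamine 123 (final 5 µM) in N2-purged buffer of 90 mM NaCl, 50 mM Na3PO4, 5 mM KCl and 100 µM DTPA, pH 7.4. Fluorescence read 5 min after treatment with and without ONOO- at ex 480/em 530 nm. Signal taken as final minus background. DL-penicillamine positive control. IC50 reported as mean ± standard error, n = 3.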
Structure (SMILES),pIC50 [1],pIC50 [2],pIC50 [3]
O=C(Cc1ccc(O)c(O)c1)O[C@H]1[C@H](OCCc2cc(O)c(O)cc2O)O[C@H](CO)[C@@H](O)[C@@H]1O,5.38,4.34,5.81
O=c1c(O[C@@H]2O[C@H](CO)[C@@H](O)[C@H](O)[C@H]2O[C@@H]2OC[C@@H](O)[C@H](O)[C@H]2O)c(-c2ccc(O[C@@H]3O[C@H](CO)[C@@H](O)[C@H](O)[C@H]3O)cc2)oc2cc(O)cc(O)c12,5.28,4.09,4.87
CC(C)(S)C(N)C(=O)O (racemic) [DL-PENICILLAMINE],,,5.98
O=c1c(O)c(-c2ccc(O)c(O)c2)oc2cc(O)cc(O)c12 [QUERCETIN],5.62,4.54,5.86
O=C(Cc1ccc(O)c(O)c1)O[C@H]1[C@H](OCCc2ccc(O)c(O)c2)O[C@H](CO)[C@@H](O)[C@@H]1O [TERNSTROSIDE A],5.47,4.41,5.77
O=C(Cc1ccc(O)cc1)O[C@H]1[C@H](OCCc2ccc(O)c(O)c2)O[C@H](CO)[C@@H](O)[C@@H]1O [TERNSTROSIDE B],5.33,4.20,5.63
O=C(Cc1ccc(O)c(O)c1)O[C@@H]1[C@@H](O)[C@H](OCCc2ccc(O)c(O)c2)O[C@H](CO)[C@H]1O [TERNSTROSIDE C],5.49,4.48,5.94
O=C(Cc1ccc(O)c(O)c1)OC[C@H]1O[C@@H](OCCc2ccc(O)c(O)c2)[C@H](O)[C@@H](O)[C@@H]1O [TERNSTROSIDE D],5.19,4.17,5.41
O=C(Cc1ccc(O)c(O)c1)O[C@H]1[C@H](OCCc2ccc(O)cc2)O[C@H](CO)[C@@H](O)[C@@H]1O [TERNSTROSIDE E],5.33,4.26,5.59
Cc1c(C)c2c(c(C)c1O)CCC(C)(C(=O)O)O2 (configuration not stated) [TROLOX],5.55,4.53,
